Test results published in ChEMBL document CHEMBL4334441, “Exploitation of Antibiotic Resistance as a Novel Drug Target: Development of a β-Lactamase-Activated Antibacterial Prodrug” (J Med Chem, 2019).
Converted amounts (≈) assume the structure as drawn.

Key:
Escherichia coli [1] = assay: Growth inhibition of Escherichia coli CFT073 expressing pSU18 incubated for 18 hrs in presence of human serum; type: organism-based
Method in brief: (§1)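 MIC assay in E. coli CFT073 carrying pSU18 (empty pEMP or encoding CTX-M-1), run in the presence of human serum. The read-out is the minimal concentration inhibiting bacterial growth.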

Escherichia coli [2] = assay: Bactericidal activity against Escherichia coli CFT073 expressing pSU18 assessed as reduction in colony forming units at 78 nM measured after 6 hrs; type: ADME, organism-based; details: in vivo, 0.078 µM
Method in brief: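 Time-kill assay on uropathogenic E. coli CFT073 carrying pSU18, either empty (pEMP, β-lactamase coding sequence absent) or encoding CTX-M-1. Cells were left untreated or exposed to drug, and viability was followed over time by CFU counts, with a 6 h incubation read-out.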

[3] = Prodrug activation in Escherichia coli CFT073 expressing NDM1 assessed as bacterial NDM1-mediated ciprofloxacin release by measuring growth inhibition incubated for 18 hr by broth microdilution method; details: bacteria
Method in brief: (§2)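 MIC determination in E. coli CFT073, either wild type or carrying pSU18 (empty pEMP, or encoding CTX-M, NDM-1 or KPC). Dose–response growth curves were run, and each point is the mean ± SEM of n = 3. The MIC is the minimal concentration that inhibits bacterial growth.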

Escherichia coli [4] = assay: Growth inhibition of Escherichia coli CFT073 incubated for 18 hrs by broth microdilution method; type: organism-based; details: in vivo; method in brief: as §2
[5] = Prodrug activation in ciprofloxacin-resistant Escherichia coli isolate EC12 expressing bacterial beta lactamase CTX-M-15 assessed as bacterial CTX-M-15-mediated ciprofloxacin release by measuring growth inhibition incubated for 18 hrs by broth microdilution method
[6] = Prodrug activation in Escherichia coli CFT073 expressing KPC3 assessed as bacterial KPC3-mediated ciprofloxacin release by measuring growth inhibition incubated for 18 hr by broth microdilution method; details: bacteria; method in brief: as §2
Bacteria = assay: Prodrug activation assessed as bacterial N-terminal His6-tagged CTX-M-15-mediated ciprofloxacin release by measuring inhibition of DNA gyrase activity 1 uM by SYBR Safe DNA gel staining-based agarose gel electrophoresis relative to control
Method in brief: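 Cell-free assay using recombinant DNA gyrase with relaxed pBR322 plasmid DNA as substrate. Compounds were incubated with the gyrase and DNA in the absence or presence of purified recombinant β-lactamase CTX-M-15.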

[7] = Prodrug activation in ciprofloxacin sensitive Escherichia coli isolate EC11 expressing bacterial beta lactamase CTX-M-15 assessed as bacterial CTX-M-15-mediated ciprofloxacin release by measuring growth inhibition incubated for 18 hrs by broth microdilution method
[8] = Prodrug activation in ciprofloxacin sensitive Escherichia coli isolate EC17 expressing bacterial beta lactamase CTX-M-15 assessed as bacterial CTX-M-15-mediated ciprofloxacin release by measuring growth inhibition incubated for 18 hrs by broth microdilution method
Escherichia coli [9] = assay: Growth inhibition of ciprofloxacin-susceptible Escherichia coli CFT073 harboring pSU18 incubated for 18 hrs by broth microdilution method; type: organism-based; details: in vivo; method in brief: as §2
[10] = Ratio of prodrug activation in Escherichia coli CFT073 expressing beta lactamase CTX-M-1 assessed as bacterial CTX-M-1-mediated ciprofloxacin release by measuring bactericidal activity to bactericidal activity against Escherichia coli CFT073 expressing pSU18
[11] = Prodrug activation in Escherichia coli CFT073 expressing beta lactamase CTX-M-1 assessed as bacterial CTX-M-1-mediated ciprofloxacin release by measuring growth inhibition incubated for 18 hrs in presence of human serum by broth microdilution method; details: bacteria; method in brief: as §1
[12] = Prodrug activation in Escherichia coli CFT073 expressing beta lactamase CTX-M-1 assessed as bacterial CTX-M-1-mediated ciprofloxacin release by measuring growth inhibition incubated for 18 hrs by broth microdilution method; details: bacteria; method in brief: as §2
[13] = Prodrug activation in ciprofloxacin-resistant Escherichia coli isolate EC19 expressing bacterial beta lactamase CTX-M-15 assessed as bacterial CTX-M-15-mediated ciprofloxacin release by measuring growth inhibition incubated for 18 hrs by broth microdilution method
Enterococcus faecalis [14] = assay: Effect on growth of Enterococcus faecalis GW01 incubated for 18 hrs by broth microdilution method; type: organism-based; details: in vivo
[15] = Prodrug activation in ciprofloxacin sensitive Escherichia coli isolate EC16 expressing bacterial beta lactamase CTX-M-15 assessed as bacterial CTX-M-15-mediated ciprofloxacin release by measuring growth inhibition incubated for 18 hrs by broth microdilution method
[16] = Prodrug activation in ciprofloxacin-resistant Escherichia coli isolate EC13 expressing bacterial beta lactamase CTX-M-15 assessed as bacterial CTX-M-15-mediated ciprofloxacin release by measuring growth inhibition incubated for 18 hrs by broth microdilution method
Enterococcus faecalis [17] = assay: Effect on growth of Enterococcus faecalis ATCC 29212 incubated for 18 hrs by broth microdilution method; type: organism-based; details: in vivo

CC(=O)N[C@@H]1C(=O)N2C(C(=O)O)=C(COC(=O)c3cn(C4CC4)c4cc(N5CCNCC5)c(F)cc4c3=O)CS[C@H]12
Activity (Escherichia coli [1]): Non-Toxic
Activity (Escherichia coli [2]): Non-Toxic
MIC [3]: 0.04 µg/mL (≈ 0.0683 µM)
MIC (Escherichia coli [4]): 0.18 µg/mL (≈ 0.307 µM)
growth inhibition (GI) [5]: Not Active
MIC [6]: 0.04 µg/mL (≈ 0.0683 µM)
inhibition (Bacteria): > 50%
growth inhibition (GI) [7]: Active
growth inhibition (GI) [8]: Active
MIC (Escherichia coli [9]): 0.18 µg/mL (≈ 0.307 µM)
Ratio [10]: > 100
growth inhibition (GI) [11]: Active
MIC [12]: 0.04 µg/mL (≈ 0.0683 µM)
growth inhibition (GI) [13]: Not Active
Activity (Enterococcus faecalis [14]): Non-Toxic
growth inhibition (GI) [15]: Active
growth inhibition (GI) [16]: Not Active
Activity (Enterococcus faecalis [17]): Non-Toxic
